Reference: ChEMBL document CHEMBL4513216, “Probing the Open Global Health Chemical Diversity Library for Multistage-Active Starting Points for Next-Generation Antimalarials” (ACS Infect Dis, 2020)

Experiment: Toxicity liver stage against HepG2, at 10uM
Format: cell-based
Design: test concentration 10 uM, cell line HepG2-A16-CD81EGFP
Conditions: human, HepG2-A16-CD81EGFP cells; read-out: INHIBITION
Summary of the method: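 Uninfected HepG2-A16-CD81EGFP cells, 3 × 10^3 per well, 1536-well, plated on prespotted compound at 10 μM final, parasite-free screening media added to match infected plates; puromycin 10 μM positive, DMSO 0.5% negative; run in parallel with 48 h PbLuc assay at 37 °C, 5% CO2; viability by CellTiter-Glo luminescence, normalized to controls.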

Row | SMILES | cytotoxicity at 10 µM [%]
1 | CNC(=O)C1CCN(c2nc3nc[nH]c(=O)c3s2)CC1 | -13.5
2 | Cn1cc2c(n1)C(CNCc1ccco1)OCC2 (stereo unspecified) | -1.54
3 | CCN1N=C(C(=O)N2CCCC(c3nc(C)c(C)s3)C2)CCC1=O (stereo unspecified) | 1.84
4 | Cc1ccc(-c2nc(CCNC(=O)NCC(C)(C)C(N)=O)co2)cc1 | -10.1
5 | CCS(=O)(=O)CCN1CCN(C2CCC(C(C)C)CC2)CC1 (stereo unspecified) | 7.76
6 | CN(CCCc1nccn1C)C(=O)C1CCN(C(=O)C2CCC2)CC1 | -7.12
7 | Cc1noc(C)c1CN1CC[C@H]2OCC[C@@]2(C(=O)N2CCCO2)C1 | 1.59
8 | CC(C)CN1C(=O)C2(CCN(Cc3ccsc3)C2)c2ccccc21 (stereo unspecified) | 15.7
9 | CC1c2ncc(COc3cccnc3)n2CCN1C(=O)C1=CCCC1 (stereo unspecified) | -2.59
10 | CNC(=O)NC(=O)CCSCc1cc(F)cc2cccnc12 | -5.31
11 | Cc1cc(-c2nn(C)c(Cl)c2CN2CCOCC2CC(N)=O)no1 (stereo unspecified) | 3.3
12 | CCn1nc(C)cc1C(=O)NCc1cc(N(C)C)nc2ccccc12 | 10.6
13 | CCn1nc(C)cc1C(=O)N1CC[C@H](OC)[C@H]2CN(CC3CC3)C[C@H]21 | -133
14 | O=C(CCN1CCOC(Cn2cccn2)C1)NC1CCCC1 (stereo unspecified) | 4.98
15 | c1cnc(OCc2nnc3n2CCN(CC2CCOCC2)C3)nc1 | 4.95
16 | CNS(=O)(=O)c1ccc(CNC(=O)Nc2cn[nH]c2)cc1 | -8.75
17 | COCCCN(CCOC)C(=O)Nc1ccccc1-n1cccn1 | 1.51
18 | CN1CCCC(CCC(=O)N2CCc3sc(C(=O)N(C)C)cc3C2)C1 (stereo unspecified) | 1.42
19 | COCCC(=O)N1CCC2(CCN(Cc3cccc(F)c3)CC2)CC1 | -75
20 | CN(C)CCN1CCCC12CCCN(Cc1ccoc1)C2 (stereo unspecified) | 7.88
21 | Cc1nn(CC(C)C)cc1S(=O)(=O)N(C)Cc1nonc1C | 11.3

Row | SMILES | cytotoxicity at 10 µM [%]
22 | Cn1nccc1C(=O)N1CCN(C(=O)C2CC2)[C@@H]2CS(=O)(=O)C[C@@H]21 | 3.11
23 | CN(Cc1ccsc1)C(=O)c1cc2c([nH]c1=O)CCC2 | -12.4
24 | Cc1occc1C(=O)N1CCCS1(=O)=O | -11
25 | C[C@@H]1CN(C(=O)c2ccc(Br)cc2F)CC(C(N)=O)O1 (stereo partly specified) | -2.74
26 | Cc1csc(N2CCN(C(=O)C3(C#N)CCCC3)CC2)n1 | -12.6
27 | Cc1nn(C)cc1-c1ccnc(N(C)Cc2cnn(C)c2)n1 | 19.9
28 | CNC(=O)c1cc2c(nc1N(C)C)CCN(S(=O)(=O)C1CC1)CC2 | 0.118
29 | CS(=O)(=O)N1C[C@H]2CCCN(Cc3ccsc3)[C@H]2C1 | 6.43
30 | Cc1cc(CN2C[C@@H](N3CCN(C)CC3)[C@H]3OCCC[C@H]32)oc1C | -132
31 | COCC1CN(C(=O)c2cccn2C)Cc2ncnn2C1 (stereo unspecified) | -8.97
32 | O=C(CN1CCN(c2ccnc3c(F)ccc(F)c23)CC1)NC1CC1 | -1.12
33 | C[C@@H]1CN(Cc2ccccc2F)CC(C(N)=O)O1 (stereo partly specified) | 1.95
34 | O=S(=O)(NCCCn1cncn1)c1ccc2c(c1)CCO2 | -10.2
35 | O=C1OCCN1C1CCN(Cc2cc3n(n2)CCCNC3)CC1 | 12.7
36 | O=C(N1CCOCC1)N1CCN(c2ccncc2Cl)CC1 | -4.79
37 | Cn1c(Cn2ncc(N3CCCC3)cc2=O)nc2ccccc21 | 5.65
38 | COCCNc1nc(-c2ccc(S(=O)(=O)N3CCCCC3)cc2)cs1 | -42
39 | Cc1cc(CN2C[C@@H]3CN(C(=O)c4ccco4)CCO[C@@H]3C2)no1 | -141
40 | CN(C)CC1CN(Cc2cccc(C#N)c2)Cc2nccn2C1 (stereo unspecified) | -124
41 | Cc1ccc(CN2CCC3(CC(=O)N(c4ccc5c(c4)OCO5)C3)C2)o1 (stereo unspecified) | -70.2
42 | COc1ccccc1C1(C(=O)NCCN2CCOCC2)CCOCC1 | -11.6

Row | SMILES | cytotoxicity at 10 µM [%]
43 | O=C(c1ccc[nH]1)N1CCOCC2(C1)CN(c1ccccc1)C(=O)CO2 (stereo unspecified) | -1.05
44 | CC(C)c1nc(CN2CCN(Cc3ccccn3)CC2)cs1 | -4.41
45 | O=C(CCCn1ccnc1)N1CCC2(CC1)[C@H](O)C[C@@H]2OCCO | 3.31
46 | Cc1ccc(C(C(=O)NCCN2CCCCCC2)N(C)C)cc1 (stereo unspecified) | -3.12
47 | Cc1cc(C)n(CC(C)NC(=O)NCc2c(C)cc(C)[nH]c2=O)n1 (stereo unspecified) | -6.58
48 | CC(C)c1nc(CNCC2CCCN2c2cccnn2)cs1 (stereo unspecified) | -4.84
49 | O=C(CCc1ccc(Cl)s1)N1CCCC(n2cncn2)C1 (stereo unspecified) | -7.7
50 | CSc1ncc(CNC(C)c2cnn(-c3ccc(F)cc3F)c2C)cn1 (stereo unspecified) | 2.77
51 | CCN1CCN(C)C(=O)C12CCN(Cc1ccsc1)CC2 | 1.14
52 | Cc1ccc(N2CCN(C(=O)CN3C[C@H]4CC[C@@H]3C4)CC2=O)cc1 | -1.41
53 | OC(CN1CCN(Cc2cccnc2)CC1)c1cccs1 (stereo unspecified) | -5.62
54 | CC(C)Oc1cccc(C(O)CNC(=O)CCc2ccncc2)c1 (stereo unspecified) | -3.82
55 | Cc1nc(C)n(C2CCCN(C(=O)Cc3csc(C(C)C)n3)C2)n1 (stereo unspecified) | -15.8
56 | CCOC(C)c1noc(CN2CCN(Cc3ccno3)CC2)n1 (stereo unspecified) | 7.24
57 | Cc1nc(CN(C)c2cc(N3CCCC3CO)ncn2)cs1 (stereo unspecified) | 4.53
58 | CC(=O)N1CCCCC12CCCN(Cc1ccco1)C2 (stereo unspecified) | 4.59
59 | CNC(=O)CN1CCCC1c1ccccc1Br (stereo unspecified) | -2.22
60 | O=C(CCc1cccs1)N1CCCC(N2CCNC2=O)C1 (stereo unspecified) | -6.7
61 | CCN1CCN(C(=O)C(C)n2cc(Br)cn2)CC1 (stereo unspecified) | 6.39
62 | O=C1OC2(CCNCC2)CN1CC(=O)N1CCC1c1cccs1 (stereo unspecified) | 4.35
63 | CC1CCN(CC(O)CN2CCn3c(nnc3C3CC3)C2)CC1 (stereo unspecified) | -2.22

Row | SMILES | cytotoxicity at 10 µM [%]
64 | O=C(c1ccc(S(=O)(=O)NCc2ccon2)cc1)N1CCNCC1 | 2.59
65 | Cc1noc(C)c1C(=O)N1Cc2ncn(C)c2C(COCC(C)C)C1 (stereo unspecified) | -105
66 | COC(=O)c1ccc(Cn2nc(C)cc2C)c(F)c1 | 4.11
67 | O=C(CSc1ccc2c(c1)OCCO2)NS(=O)(=O)c1cccs1 | -3.13
68 | CCCOc1ccc(C(=O)N[C@@H]2CCNC[C@H]2O)cc1Cl | -10.4
69 | O=C1CNc2ncnc(N3CCN(Cc4ccccc4)CC3)c2N1 | 9.76
70 | Cc1nc(O)cc(CN2C[C@H](NC(=O)C3CCCC3)[C@@H](C3CC3)C2)n1 | -4.7
71 | CCOc1ccc(C(=O)N2C[C@@H]3CC[C@H]2CN(C)C3)cc1OCC | -15.7
72 | Cc1nc2c(s1)C(N(C)C(=O)NCCCC(C)(C)CO)CCC2 (stereo unspecified) | -3.43
73 | O=C(NCc1ccc(-n2cncn2)nc1)c1cc(Cl)ccn1 | 2.8
74 | CC(C(=O)Nc1ncccn1)N1CCC(n2ccnc2)CC1 (stereo unspecified) | -8.15
75 | CS(=O)(=O)Cc1ccc(Cl)c(NCc2noc(C3CC3)n2)c1 | 6.95
76 | CN(C)C(=O)N[C@@H]1CN(Cc2ccc3c(c2)OCO3)[C@@H]2CCCO[C@@H]21 | -6.93
77 | O=C(c1ccc2c(c1)OCCO2)N1CCCC(n2ccnc2)C1 (stereo unspecified) | -16.3
78 | CN1CCN(c2ccc(Br)cc2NC(=O)c2ccco2)CC1 | -6.09
79 | CO[C@H]1CO[C@@]2(CCCN(C(=O)C3CC=CC3)C2)C1 | -98.6
80 | Cc1cccn2cc(CNS(=O)(=O)N3CCOCC3)nc12 | -6.6
81 | COCc1nc(C(=O)N2CCCC2Cn2cc(C)cn2)cs1 (stereo unspecified) | -1.36
